pEC50: −log10 of the molar value. The source made the active and inactive calls. No cut-off for these calls is given here.
How the values were obtained:
[1] = molecular target: T1, Peroxisome proliferator-activated receptor alpha (Mus musculus) (UniProt P23204); assay: Agonist activity at human PPARalpha in mouse hepatocytes assessed as induction of Pdk4 mRNA expression at 50 uM incubated for 16 hrs by quantitative real-time PCR analysis; format: cell-based; settings: Hepatocyte, filed as agonist
T1 sequence (whole entry): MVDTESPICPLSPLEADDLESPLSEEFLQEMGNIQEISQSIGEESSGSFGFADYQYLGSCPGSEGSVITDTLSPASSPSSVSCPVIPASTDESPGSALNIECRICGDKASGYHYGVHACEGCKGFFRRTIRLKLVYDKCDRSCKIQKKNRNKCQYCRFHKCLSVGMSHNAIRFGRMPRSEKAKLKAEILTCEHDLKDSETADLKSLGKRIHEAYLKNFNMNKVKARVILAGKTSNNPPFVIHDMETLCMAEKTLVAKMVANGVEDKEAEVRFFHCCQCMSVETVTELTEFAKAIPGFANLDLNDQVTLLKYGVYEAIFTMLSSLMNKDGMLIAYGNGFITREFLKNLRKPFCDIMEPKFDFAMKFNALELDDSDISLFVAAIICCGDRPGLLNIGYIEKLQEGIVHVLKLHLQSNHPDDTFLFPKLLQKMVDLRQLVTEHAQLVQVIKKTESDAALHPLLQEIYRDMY
Procedure, shortened: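 Collagenase-perfused mouse primary hepatocytes from WT mice, plated 2 h in attachment medium, overnight in M199 with 5% charcoal-stripped FBS and 1 nM insulin. Treated next day in serum-free M199 with 50 μM compound for 16 h. RNA qPCR (SYBR Green), comparative Ct method.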

[2] = molecular target: T2, Peroxisome proliferator-activated receptor gamma (Homo sapiens) (UniProt P37231); assay: Agonist activity at human PPARgamma expressed in HEK293 cells assessed as maximal activity by luciferase/beta-galactosidase reporter gene assay relative to rosiglitazone; format: cell-based
T2 sequence (whole entry): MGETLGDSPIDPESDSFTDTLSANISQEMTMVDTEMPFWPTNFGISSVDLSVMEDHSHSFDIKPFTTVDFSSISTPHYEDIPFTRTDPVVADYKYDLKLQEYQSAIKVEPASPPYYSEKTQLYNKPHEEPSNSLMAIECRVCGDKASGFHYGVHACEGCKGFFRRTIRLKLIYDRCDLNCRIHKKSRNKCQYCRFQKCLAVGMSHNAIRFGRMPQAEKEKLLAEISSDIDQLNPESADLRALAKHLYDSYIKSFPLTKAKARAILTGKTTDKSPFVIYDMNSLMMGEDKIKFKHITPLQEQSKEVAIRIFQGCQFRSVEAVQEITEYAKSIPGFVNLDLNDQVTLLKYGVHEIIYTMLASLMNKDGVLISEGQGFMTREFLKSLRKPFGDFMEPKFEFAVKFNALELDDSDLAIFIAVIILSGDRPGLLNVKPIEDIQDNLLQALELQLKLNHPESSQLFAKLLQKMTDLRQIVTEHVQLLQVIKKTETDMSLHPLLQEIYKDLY
Procedure, shortened: (§1)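 HEK293 cells in charcoal-stripped FBS, calcium phosphate co-transfected with GAL4-hPPAR LBD fusion, UAS-luciferase and β-galactosidase. Ligand added 6–8 h post transfection, full dose–response, harvested 14–16 h later. Luciferase normalized to β-galactosidase.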

[3] = molecular target: T2, Peroxisome proliferator-activated receptor gamma (Homo sapiens); assay: Stabilization of human PPARgamma LBD assessed as change in melting temperature at 50 uM by thermal shift assay
[4] = molecular target: T3, Peroxisome proliferator-activated receptor delta (Homo sapiens) (UniProt Q03181); assay: Stabilization of human PPARdelta LBD assessed as change in melting temperature at 50 uM by thermal shift assay
T3 sequence (whole entry): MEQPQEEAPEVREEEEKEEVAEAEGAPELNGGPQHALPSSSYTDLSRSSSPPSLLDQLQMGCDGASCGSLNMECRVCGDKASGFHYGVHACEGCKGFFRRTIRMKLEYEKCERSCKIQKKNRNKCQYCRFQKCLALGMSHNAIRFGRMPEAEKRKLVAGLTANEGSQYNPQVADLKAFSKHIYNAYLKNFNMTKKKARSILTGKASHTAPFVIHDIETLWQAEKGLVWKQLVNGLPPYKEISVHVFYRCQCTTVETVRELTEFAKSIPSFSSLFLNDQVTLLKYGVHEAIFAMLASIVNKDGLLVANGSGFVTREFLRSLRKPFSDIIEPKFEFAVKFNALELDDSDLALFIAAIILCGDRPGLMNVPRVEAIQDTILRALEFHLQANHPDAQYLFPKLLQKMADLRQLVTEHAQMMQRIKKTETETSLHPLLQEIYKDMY

[5] = molecular target: T4, Peroxisome proliferator-activated receptor alpha (Homo sapiens, UniProt Q07869); assay: Agonist activity at human PPARalpha expressed in HEK293 cells by luciferase/beta-galactosidase reporter gene assay; format: cell-based; procedure, shortened: as §1
T4 sequence (Q07869 whole entry): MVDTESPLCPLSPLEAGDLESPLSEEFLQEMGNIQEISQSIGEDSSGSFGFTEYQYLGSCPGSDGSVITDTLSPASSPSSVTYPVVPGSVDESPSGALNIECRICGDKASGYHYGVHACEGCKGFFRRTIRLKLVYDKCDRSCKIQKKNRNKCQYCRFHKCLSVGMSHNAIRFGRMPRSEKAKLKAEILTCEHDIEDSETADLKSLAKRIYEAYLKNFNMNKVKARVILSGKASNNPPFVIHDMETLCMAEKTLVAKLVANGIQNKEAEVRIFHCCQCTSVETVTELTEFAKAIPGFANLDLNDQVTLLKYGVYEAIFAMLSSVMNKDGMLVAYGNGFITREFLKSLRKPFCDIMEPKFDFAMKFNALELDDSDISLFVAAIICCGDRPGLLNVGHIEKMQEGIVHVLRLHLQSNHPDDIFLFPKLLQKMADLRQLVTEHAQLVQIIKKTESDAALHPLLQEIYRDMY

[6] = Metabolic stability in C57BL/6 mouse liver microsomes assessed as parent compound remaining incubated for 120 mins; format: ADME, Microsome; settings: read-out: Stability
[7] = molecular target: T5, Peroxisome proliferator-activated receptor alpha (Homo sapiens) (UniProt Q07869); assay: Stabilization of human PPARalpha LBD assessed as change in melting temperature at 25 uM by thermal shift assay
T5 sequence (whole entry): T4 sequence (Q07869 whole entry)
Procedure, shortened: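 Purified hPPAR LBD at 1 mg/mL (∼25 μM) with ligand (α-LBD at 25 μM; γ- and δ-LBD at 50 μM). Static light scattering at 473 nm from 25 to 70 °C in 0.5 °C steps, 1 °C/min. Tm from four-parameter fit; ΔTm relative to DMSO; mean ± SEM, N = 3.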

[8] = molecular target: T2, Peroxisome proliferator-activated receptor gamma (Homo sapiens); assay: Agonist activity at human PPARgamma transfected in HEK293 cells assessed as relative luciferase unit at 50 uM measured after 16 hrs by luciferase reporter gene assay; format: cell-based; settings: filed as agonist
Procedure, shortened: (§2)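 GAL4-hPPAR (α or γ) plus UAS-luciferase and β-galactosidase transiently co-transfected into HEK293 cells, then treated with 50 μM compound for 16 h. RLU = luciferase/β-galactosidase × time, vehicle (DMSO) set to 1. Mean ± SD, N = 3; one-way ANOVA with Holm–Šidák vs vehicle.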

[9] = molecular target: T5, Peroxisome proliferator-activated receptor alpha (Homo sapiens); assay: Agonist activity at human PPARalpha transfected in HEK293 cells assessed as relative luciferase unit at 50 uM measured after 16 hrs by luciferase reporter gene assay; format: cell-based; settings: filed as agonist; procedure, shortened: as §2

| Compound | Activity [1] | Emax ([2]; filed as agonist) [%] | ΔTm [3] [°C] | ΔTm [4] [°C] | pEC50 [5] | remaining at 2 h [6] [%] | ΔTm [7] [°C] | Activity [8] | Activity [9] | Emax [2] [%] |
| --- | --- | --- | --- | --- | --- | --- | --- | --- | --- | --- |
| CCCCCC/C=C\CCCCCCCc1cccc(OC(C)(C)C(=O)O)c1 | Active | > 90 | 5.6 | 6.8 | 6.15 | 90 | 3.8 | Active | Active | – |
| CCCCCCCCCCCCCCCc1cccc(OC(C)=O)c1C(=O)O | Active | > 90 | 4.4 | 12 | 5.62 | 0 | 17.4 | Active | Active | – |
| CCCCCCCCCCCCCCCc1cccc(OC(C)(C)C(=O)O)c1 | Active | – | 6.3 | 11.3 | 6.30 | 79 | 10.8 | Active | Active | 30 |

From ChEMBL document CHEMBL5154715, “Phenolic Lipids Derived from Cashew Nut Shell Liquid to Treat Metabolic Diseases” (J Med Chem, 2022)
